Experimental data: article PMC12377214 (RSC Advances, 2025)
Several values for one entry are separate records, joined by “and”; a condition that tells them apart may be missing. Equal values may be shown once. Blank lines part the entries; values can stand above or below the molecule they belong to.

Key:
A498 (kidney carcinoma) = experiment: Antiproliferative SRB assay, A-498; type: cell-based, human; details: for IC50: Homo sapiens, A498, 72 h, read-out: pIC50 A-498 (converted); for Selectivity index (SI) A498: IC50 BALB/3T3 / IC50 A498
[1] = test system: HepG-2 (hepatocellular carcinoma); experiment: Antiproliferative SRB assay, HepG2; type: cell-based, human; details: for IC50: Homo sapiens, HepG2, 72 h, read-out: pIC50 HepG2 (converted); for Selectivity index (SI) HepG2: IC50 BALB/3T3 / IC50 HepG2
[2] = test system: MDA-MB-231 (breast adenocarcinoma); experiment: Antiproliferative SRB assay, MDA-MB-231; type: cell-based, human; details: for IC50: Homo sapiens, MDA-MB-231, 72 h, read-out: pIC50 MDA-MB-231 (converted); for Selectivity index (SI) MDA-MB-231: IC50 BALB/3T3 / IC50 MDA-MB-231
xanthine oxidase (XO) [3] = biological target: T1, xanthine oxidase (XO) (Homo sapiens, UniProt P47989); experiment: Xanthine oxidase inhibition assay; type: biochemical
T1 sequence (P47989 whole entry, species assumed): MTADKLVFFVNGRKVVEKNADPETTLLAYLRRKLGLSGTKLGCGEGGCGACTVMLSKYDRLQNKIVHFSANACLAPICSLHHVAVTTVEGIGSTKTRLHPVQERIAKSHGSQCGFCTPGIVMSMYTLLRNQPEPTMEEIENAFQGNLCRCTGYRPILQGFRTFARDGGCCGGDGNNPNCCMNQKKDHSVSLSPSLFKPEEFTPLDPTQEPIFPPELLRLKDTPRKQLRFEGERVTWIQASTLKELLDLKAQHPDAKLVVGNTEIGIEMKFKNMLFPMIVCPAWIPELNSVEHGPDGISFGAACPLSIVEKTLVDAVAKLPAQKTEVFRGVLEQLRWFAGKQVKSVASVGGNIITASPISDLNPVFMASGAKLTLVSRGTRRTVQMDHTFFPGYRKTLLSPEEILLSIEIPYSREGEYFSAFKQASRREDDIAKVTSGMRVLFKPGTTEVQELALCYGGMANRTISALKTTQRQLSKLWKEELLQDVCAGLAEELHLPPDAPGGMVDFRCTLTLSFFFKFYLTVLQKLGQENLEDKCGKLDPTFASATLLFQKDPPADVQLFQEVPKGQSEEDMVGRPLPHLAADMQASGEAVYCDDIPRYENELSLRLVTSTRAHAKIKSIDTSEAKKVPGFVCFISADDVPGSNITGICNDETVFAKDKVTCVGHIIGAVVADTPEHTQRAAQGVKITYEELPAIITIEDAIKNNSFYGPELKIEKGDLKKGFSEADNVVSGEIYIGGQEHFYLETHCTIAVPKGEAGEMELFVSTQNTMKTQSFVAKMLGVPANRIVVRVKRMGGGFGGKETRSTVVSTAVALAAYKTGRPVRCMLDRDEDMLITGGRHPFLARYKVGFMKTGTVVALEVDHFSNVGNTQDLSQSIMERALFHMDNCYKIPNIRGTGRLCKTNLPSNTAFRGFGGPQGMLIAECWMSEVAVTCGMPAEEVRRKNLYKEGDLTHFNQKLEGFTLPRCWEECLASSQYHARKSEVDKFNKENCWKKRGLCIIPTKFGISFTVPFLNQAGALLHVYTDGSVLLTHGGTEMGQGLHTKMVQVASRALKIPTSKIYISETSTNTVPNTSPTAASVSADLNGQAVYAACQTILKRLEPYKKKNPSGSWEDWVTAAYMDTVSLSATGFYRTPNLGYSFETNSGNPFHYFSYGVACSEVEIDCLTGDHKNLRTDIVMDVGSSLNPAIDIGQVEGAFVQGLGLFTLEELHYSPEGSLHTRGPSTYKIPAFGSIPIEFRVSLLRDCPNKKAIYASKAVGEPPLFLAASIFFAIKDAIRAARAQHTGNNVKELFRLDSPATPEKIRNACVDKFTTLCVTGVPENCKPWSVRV

CDK6/Cyclin D3 = CDK6/Cyclin D3 (Homo sapiens, UniProt Q00534); experiment: In vitro CDK6 inhibitory assay; type: biochemical
Sequence of CDK6/Cyclin D3 (Q00534 whole entry): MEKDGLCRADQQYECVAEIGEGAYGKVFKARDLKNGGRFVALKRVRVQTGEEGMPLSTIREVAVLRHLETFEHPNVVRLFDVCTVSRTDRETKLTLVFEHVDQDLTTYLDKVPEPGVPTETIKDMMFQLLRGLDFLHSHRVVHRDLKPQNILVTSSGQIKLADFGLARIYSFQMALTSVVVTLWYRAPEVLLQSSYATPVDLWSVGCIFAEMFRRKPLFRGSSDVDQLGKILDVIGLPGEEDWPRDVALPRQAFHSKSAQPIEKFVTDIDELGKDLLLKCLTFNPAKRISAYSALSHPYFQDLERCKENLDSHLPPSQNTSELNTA
Sequence of CDK6/Cyclin D3 (P30281 whole entry partner): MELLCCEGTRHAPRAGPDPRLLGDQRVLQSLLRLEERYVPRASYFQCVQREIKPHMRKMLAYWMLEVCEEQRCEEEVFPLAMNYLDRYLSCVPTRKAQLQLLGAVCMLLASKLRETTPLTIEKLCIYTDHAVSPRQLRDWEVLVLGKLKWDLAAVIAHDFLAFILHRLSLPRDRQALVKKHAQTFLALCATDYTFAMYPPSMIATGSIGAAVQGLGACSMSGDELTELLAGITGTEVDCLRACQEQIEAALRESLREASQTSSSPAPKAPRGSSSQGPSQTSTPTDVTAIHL

VEGFR-2 = VEGFR-2 (Homo sapiens, UniProt P35968); experiment: In vitro VEGFR-2 kinase inhibitory assay; type: biochemical
Sequence of VEGFR-2 (P35968 20-1356): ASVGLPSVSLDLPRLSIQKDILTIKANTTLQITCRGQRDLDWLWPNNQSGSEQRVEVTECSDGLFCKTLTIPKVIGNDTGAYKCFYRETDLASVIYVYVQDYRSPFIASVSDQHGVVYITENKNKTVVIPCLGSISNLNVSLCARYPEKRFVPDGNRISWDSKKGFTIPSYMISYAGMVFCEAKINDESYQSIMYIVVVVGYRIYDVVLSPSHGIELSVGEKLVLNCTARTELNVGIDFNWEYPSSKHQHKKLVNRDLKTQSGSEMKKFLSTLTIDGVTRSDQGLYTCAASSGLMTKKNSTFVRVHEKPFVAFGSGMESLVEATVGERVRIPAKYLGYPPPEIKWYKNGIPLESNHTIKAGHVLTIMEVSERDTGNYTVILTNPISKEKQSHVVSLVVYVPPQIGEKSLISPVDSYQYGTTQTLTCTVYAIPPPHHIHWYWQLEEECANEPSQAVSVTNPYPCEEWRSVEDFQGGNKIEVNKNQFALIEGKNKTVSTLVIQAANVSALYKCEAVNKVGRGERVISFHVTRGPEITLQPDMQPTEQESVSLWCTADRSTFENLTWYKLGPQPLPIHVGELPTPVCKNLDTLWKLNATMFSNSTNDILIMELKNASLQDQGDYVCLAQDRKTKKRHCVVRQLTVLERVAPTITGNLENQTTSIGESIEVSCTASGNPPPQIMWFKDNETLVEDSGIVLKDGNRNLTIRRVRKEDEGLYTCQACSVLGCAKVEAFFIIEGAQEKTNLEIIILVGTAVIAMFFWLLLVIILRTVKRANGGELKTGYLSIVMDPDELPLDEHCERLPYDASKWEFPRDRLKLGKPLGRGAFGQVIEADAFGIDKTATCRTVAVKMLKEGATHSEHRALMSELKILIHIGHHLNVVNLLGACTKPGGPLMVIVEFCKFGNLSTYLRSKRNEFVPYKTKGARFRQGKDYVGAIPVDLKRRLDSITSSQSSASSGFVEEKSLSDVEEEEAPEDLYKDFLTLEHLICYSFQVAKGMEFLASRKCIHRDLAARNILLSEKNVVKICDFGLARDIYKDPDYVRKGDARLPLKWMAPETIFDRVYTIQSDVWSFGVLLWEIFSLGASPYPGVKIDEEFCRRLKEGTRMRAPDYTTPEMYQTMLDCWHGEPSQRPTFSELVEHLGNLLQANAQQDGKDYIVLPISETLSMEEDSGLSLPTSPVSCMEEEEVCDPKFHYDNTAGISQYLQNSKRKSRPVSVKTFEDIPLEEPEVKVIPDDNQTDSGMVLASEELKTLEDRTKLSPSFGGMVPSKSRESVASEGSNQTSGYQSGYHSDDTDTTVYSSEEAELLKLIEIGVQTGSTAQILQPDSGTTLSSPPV

MV4-11 cell line [4] = experiment: Cell cycle analysis; type: cell-based; details: for Cell percentage SubG1: control 7.12 ± 0.569; for Cell percentage G2/M: control 20.98 ± 0.614; for Cell percentage S: control 24.54 ± 2.475; for Cell percentage G0/G1: control 45.40 ± 3.051
MV4-11 cell line [5] = experiment: Antiproliferative MTT assay, MV4-11; type: cell-based; details: Homo sapiens, MV4-11, read-out: Anti-proliferative IC50 MV4-11
Method in brief: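 MV4-11 cells grown in RPMI 1640 with stable glutamine, 10% FBS, 1.0 mM sodium pyruvate and penicillin/streptomycin at 37 °C, 5% CO2. Seeded at 2000 cells/well, then treated after 24 h with test compound (DMSO stock of 10 mg mL−1 diluted in medium; 0.1–100 μg mL−1) for 72 h. MTT added for 4 h, formazan dissolved in DMF, A570 read. IC50 calculated.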

xanthine oxidase (XO) [6] = biological target: T1, xanthine oxidase (XO); experiment: Kinetics of xanthine oxidase inhibition; type: biochemical; details: for V max: XO alone 2.25 / 2.21; for K m: XO alone Km 40
MV4-11 cell line [7] = details: MV4-11 cancer cell line; cited from earlier work

IC50 (A498 (kidney carcinoma)): 58.9 µM
IC50 [1]: 151 µM
IC50 [2]: 91.2 µM
IC50 (xanthine oxidase (XO) [3]): 43.7 ± 5.51 µM
IC50 (CDK6/Cyclin D3): 0.603 µM
IC50 (VEGFR-2): 0.309 µM
SMILES: O=C1C(=O)N(CCn2ncc3c(=O)[nH]cnc32)c2ccccc21 [6a, 1-[2-(1,5-Dihydro-4-oxopyrazolo[3,4-d]pyrimidin-1-yl)ethyl] indole-2,3-dione]

IC50 (A498 (kidney carcinoma)): 16.2 µM
IC50 [1]: 15.1 µM
IC50 [2]: 13.2 µM
IC50 (MV4-11 cell line [5]): 5.85 µM
SMILES: O=C1C(=O)N(CCn2ncc3c(=O)[nH]cnc32)c2ccc(Cl)cc21 [6b, 5-Chloro-1-[2-(1,5-dihydro-4-oxopyrazolo[3,4-d]pyrimidin-1-yl)ethyl]indole-2,3-dione]
Cell percentage SubG1 (MV4-11 cell line [4]; MV4-11, 1 μg mL^−1): 3.48 ± 1.178%
Cell percentage G2/M (MV4-11 cell line [4]; MV4-11, 1 μg mL^−1): 17.67 ± 1.285%
Cell percentage S (MV4-11 cell line [4]; MV4-11, 1 μg mL^−1): 27.15 ± 3.651%
Cell percentage G0/G1 (MV4-11 cell line [4]; MV4-11, 1 μg mL^−1): 50.37 ± 4.619%
Selectivity index (SI) A498 (A498 (kidney carcinoma)): 2.03
Selectivity index (SI) HepG2 [1]: 2.15
Selectivity index (SI) MDA-MB-231 [2]: 2.49

IC50 (A498 (kidney carcinoma)): 30.2 µM
IC50 [1]: 93.3 µM
IC50 [2]: 47.9 µM
SMILES: COc1ccc2c(c1)C(=O)C(=O)N2CCn1ncc2c(=O)[nH]cnc21 [6c, 1-[2-(1,5-Dihydro-4-oxopyrazolo[3,4-d]pyrimidin-1-yl)ethyl]5-methoxyindole-2,3-dione]

IC50 (A498 (kidney carcinoma)): 38.9 µM
IC50 [1]: 61.7 µM
IC50 [2]: 47.9 µM
SMILES: O=C1C(=O)N(CCn2ncc3c(=O)[nH]cnc32)c2ccc(F)cc21 [6d, 5-Fluoro-1-[(2-(1,5-dihydro-4-oxopyrazolo[3,4-d]pyrimidin-1-yl)ethyl)]indole-2,3-dione]

IC50 [2]: 209 µM
SMILES: Nc1ncnc2c1ncn2CCN1C(=O)C(=O)c2ccccc21 [7a, 1-[2-(6-Amino-9H-purin-9-yl)ethyl]-2,3-dihydro-1H-indole-2,3-dione]

IC50 (A498 (kidney carcinoma)): 52.5 µM
IC50 [1]: 6.03 µM
IC50 [2]: 19.5 µM
IC50 (xanthine oxidase (XO) [3]): 66.1 µM
IC50 (MV4-11 cell line [5]): 11.8 µM
IC50 (CDK6/Cyclin D3): 1.51 µM
IC50 (VEGFR-2): 0.513 µM
SMILES: Nc1ncnc2c1ncn2CCN1C(=O)C(=O)c2cc(Cl)ccc21 [7b, 1-[2-(6-Amino-9H-purin-9-yl)ethyl]-5-chloro-2,3-dihydro-1H-indole-2,3-dione]
Increase in S phase relative to control (MV4-11 cell line [4]; MV4-11, 10 μg mL^−1, p < 0.05): 1.49 fold
Cell percentage SubG1 (MV4-11 cell line [4]; MV4-11, 10 μg mL^−1): 6.15 ± 2.74% and 6.15 ± 2.739%
Cell percentage G2/M (MV4-11 cell line [4]; MV4-11, 10 μg mL^−1): 13.32 ± 2.763%
Cell percentage S (MV4-11 cell line [4]; MV4-11, 10 μg mL^−1): 36.66 ± 4.326%
Cell percentage G0/G1 (MV4-11 cell line [4]; MV4-11, 10 μg mL^−1): 44.36 ± 4.193%
Selectivity index (SI) A498 (A498 (kidney carcinoma)): 1.37
Selectivity index (SI) HepG2 [1]: 11.89
Selectivity index (SI) MDA-MB-231 [2]: 3.64

IC50 (A498 (kidney carcinoma)): 182 µM
IC50 [1]: 77.6 µM
IC50 [2]: 135 µM
SMILES: COc1ccc2c(c1)C(=O)C(=O)N2CCn1cnc2c(N)ncnc21 [7c, 1-[2-(6-Amino-9H-purin-9-yl)ethyl]-2,3-dihydro-5-methoxy-1H-indole-2,3-dione]

IC50 (A498 (kidney carcinoma)): 166 µM
IC50 [1]: 17.4 µM
IC50 [2]: 83.2 µM
SMILES: Nc1ncnc2c1ncn2CCN1C(=O)C(=O)c2cc(F)ccc21 [7d, 1-[2-(6-Amino-9H-purin-9-yl)ethyl]-2,3-dihydro-5-fluoro-1H-indole-2,3-dione]

IC50 (A498 (kidney carcinoma)): 14.1 µM
IC50 [1]: 13.2 µM
IC50 [2]: 53.7 µM
IC50 (xanthine oxidase (XO) [3]): 21.9 µM
IC50 (CDK6/Cyclin D3): 0.0676 µM
IC50 (VEGFR-2): 0.0708 µM
SMILES: NC(=S)N/N=C1\C(=O)N(CCn2ncc3c(=O)[nH]cnc32)c2ccc(Cl)cc21 [8b, (2Z)-2-{5-Chloro-2-oxo-1-[2-(4-oxo-1,5-dihydropyrazolo[3,4-d]pyrimidin-1-yl)ethyl]-1,2-dihydro-3H-indol-3-ylidene}hydrazine-1-carbothioamide]
Selectivity index (SI) A498 (A498 (kidney carcinoma)): 2.45
Selectivity index (SI) HepG2 [1]: 2.60
Selectivity index (SI) MDA-MB-231 [2]: 0.63

IC50 (A498 (kidney carcinoma)): 105 µM
IC50 [1]: 25.1 µM
SMILES: NC(=S)N/N=C1\C(=O)N(CCn2ncc3c(=O)[nH]cnc32)c2ccc(F)cc21 [8d, (2Z)-2-{5-Fluoro-2-oxo-1-[2-(4-oxo-1,5-dihydropyrazolo[3,4-d]pyrimidin-1-yl)ethyl]-1,2-dihydro-3H-indol-3-ylidene}hydrazine-1-carbothioamide]

IC50 [1]: 56.2 µM
SMILES: NC(=S)N/N=C1\C(=O)N(CCn2cnc3c(N)ncnc32)c2ccc(F)cc21 [9d, (2Z)-2-{5-Fluoro-2-oxo-1-[2-(6-aminopurine-9-yl)ethyl]-1,2-dihydro-3H-indol-3-ylidene}hydrazine-1-carbothioamide]

Type of XO inhibition (xanthine oxidase (XO) [6]; Lineweaver–Burk plot): mixed
V max (xanthine oxidase (XO) [6]; inhibitor 0.1 μM): 1.51
K m (xanthine oxidase (XO) [6]; inhibitor 0.1 μM): 50
V max (xanthine oxidase (XO) [6]; inhibitor 1 μM): 1.33
K m (xanthine oxidase (XO) [6]; inhibitor 1 μM): 64
V max (xanthine oxidase (XO) [6]; inhibitor 10 μM): 0.55
K m (xanthine oxidase (XO) [6]; inhibitor 10 μM): 51
SMILES: Oc1ncnc2[nH]ncc12 [Allopurinol]

SMILES: CC(=O)c1c(C)c2cnc(Nc3ccc(N4CCNCC4)cn3)nc2n(C2CCCC2)c1=O [Palbociclib]
Cell cycle arrest phase (MV4-11 cell line [7]): cell cycle arrest at the G1 phase

IC50 (A498 (kidney carcinoma)): 63.1 µM
IC50 [1]: 44.7 µM
IC50 [2]: 81.3 µM
SMILES: CNC(=O)c1cc(Oc2ccc(NC(=O)Nc3ccc(Cl)c(C(F)(F)F)c3)cc2)ccn1 [Sorafenib, reference compound]
